# Experimental data of several laboratories.
# Protocols differ between the studies behind these lines.
# RAF1: RAF proto-oncogene serine/threonine-protein kinase (RAF1, Homo sapiens, UniProt P04049)
# RAF1 Y340D/Y341D: RAF proto-oncogene serine/threonine-protein kinase (RAF1, Homo sapiens, UniProt P04049, Y340D/Y341D)
Compound,target,observed,action,method,concentration,endpoint,result
CCN(CC)CCNC(=O)c1c(C)[nH]c(/C=C2\C(=O)Nc3ccc(F)cc32)c1C,RAF1,cell-free assay,,,0.5 µM,remaining signal,110%
CC(C)(O)[C@H]1CC[C@H](Nc2ccc3ncc(-c4cccc(C(F)(F)F)c4)n3n2)CC1,RAF1,enzyme activity,inhibitor,,1 µM,remaining activity,91.6%
Cc1ccc(Nc2nccc(N(C)c3ccc4c(C)n(C)nc4c3)n2)cc1S(N)(=O)=O,RAF1,enzyme activity,inhibitor,,0.3 µM,inhibition,77%
CS(=O)(=O)Nc1cccc(-c2csc(NC(=O)CSc3nc4nccnc4c(=O)n3CCc3ccccc3)n2)c1,RAF1 Y340D/Y341D,enzyme activity,inhibitor,,10 µM,inhibition,-1%
Cc1[nH]c(/C=C2\C(=O)Nc3ccc(F)cc32)c(C)c1C(=O)N[C@H]1CCN(C(=O)N(C)C)C1,RAF1,enzyme activity,inhibitor,,0.1 µM,remaining activity,118%
CCS(=O)(=O)c1cc2cc(C[C@](O)(CC(C)(C)c3ccc(F)cc3C(N)=O)C(F)(F)F)[nH]c2cn1,RAF1,cell-free assay,,competition with immobilised ligand,1 µM,remaining binding,83%
O=C1Nc2ccc(Cl)cc2C1=Cc1cc(Cl)c(O)c(Cl)c1,RAF1,cell-free assay,,,0.5 µM,remaining signal,6.93%
CN(C)C1CCN(CC#Cc2nn(C3CCCC3)c3nc(NCc4ccccc4)ncc23)C1 (stereo not shown),RAF1 Y340D/Y341D,enzyme activity,inhibitor,FRET,10 µM,inhibition,3%
C[S+]([O-])c1ccc(-c2nc(-c3ccncc3)c(-c3ccc(F)cc3)[nH]2)cc1 (stereo not shown),RAF1,cell-free assay,,,0.5 µM,remaining signal,41.1%
c1nc2c(Nc3ccc4c(c3)OCCO4)nc(Nc3ccc4c(c3)OCCO4)nc2[nH]1,RAF1,enzyme activity,inhibitor,,10 µM,activity vs control,95%
CC(C)(C)c1nc(-c2cccc(NS(=O)(=O)c3c(F)cccc3F)c2F)c(-c2ccnc(N)n2)s1,RAF1 Y340D/Y341D,enzyme activity,inhibitor,radiometric,1 µM,remaining activity,1%
CS(=O)(=O)c1cc(C2(NC(=O)c3cncc4c3cnn4-c3ccc(F)cc3)CC2)ccn1,RAF1,cell-free assay,,competition with immobilised ligand,1 µM,remaining binding,100%
Cc1cc(NC(=O)c2cccc3cc(-c4cccc5[nH]nc(N)c45)ccc23)ccc1F,RAF1,enzyme activity,inhibitor,,0.1 µM,activity vs control,97%
C[C@@H]1CN(c2cc(-c3nn(C)c4ccc(OC5(C)CC5)cc34)ncn2)C[C@H](C)O1,RAF1,cell-free assay,,competition with immobilised ligand,1 µM,remaining binding,100%
CNCc1ccc(-c2cc(-c3nc(-c4ccc(S(=O)(=O)C(C)C)cc4)cnc3N)on2)cc1,RAF1,enzyme activity,inhibitor,,0.4 µM,inhibition,0%
Nc1ncnc2occ(-c3ccc(NC(=O)Nc4cc(C(F)(F)F)ccc4F)cc3)c12,RAF1,cell-free assay,inhibitor,,20 µM,remaining signal,0%
CN1CC(Oc2cnc(C#N)cc2-c2ccn3nc(NC(=O)C4CC4)cc3c2)C1,RAF1,enzyme activity,inhibitor,,1 µM,inhibition,2%
Cc1cc(-n2nc(Cc3cc(F)cc(C(F)(F)F)c3)nc2C)ccc1C(N)=O,RAF1,cell-free assay,,competition with immobilised ligand,1 µM,remaining binding,87%
COc1cc2ncnc(Nc3ccc(Oc4ccccc4)c(C)c3C)c2cc1OC,RAF1 Y340D/Y341D,enzyme activity,inhibitor,,1 µM,inhibition,-6%
CCOCCn1cc(C(=O)Nc2ccc(-n3nc(-c4cccnc4)cc3C(F)(F)F)cn2)ccc1=O,RAF1,cell-free assay,,competition with immobilised ligand,1 µM,remaining binding,100%
C=CC(=O)Nc1cc(Nc2nccc(Nc3cc(Cl)c(F)cc3C(C)(C)O)n2)c(OC)cc1N1CC[C@@H](N(C)C)C1,RAF1,enzyme activity,inhibitor,,1 µM,inhibition,10%
COc1cc(-c2cc(-c3ccc(N4CCNCC4)cc3)cnc2N)cc(OC)c1OC,RAF1,enzyme activity,inhibitor,,0.1 µM,inhibition,2%
Cc1sc(C(=O)NC2COC2)cc1-n1cc(NC(=O)Nc2c(F)cccc2Cl)cn1,RAF1,enzyme activity,inhibitor,,10 µM,remaining activity,92.6%
N#Cc1ccc(Nc2ccc3[nH]c(=O)[nH]c3c2)c(Cl)c1,RAF1,cell-free assay,,competition with immobilised ligand,1 µM,remaining binding,68%
CCOc1cc(-c2nncn2C)ccc1Nc1ncc2cc(C)nc(NCC(C)(C)C)c2n1,RAF1 Y340D/Y341D,cell-free assay,,TR-FRET,1 µM,inhibition,≤ 15%
CCN(CC)CCNC(=O)c1c(C)[nH]c(/C=C2\C(=O)Nc3ccc(F)cc32)c1C,RAF1,enzyme activity,inhibitor,,0.1 µM,remaining activity,95%
O=C(Nc1cnn(-c2csc(C(=O)NC3COC3)c2)c1)Nc1ccccc1Cl,RAF1,enzyme activity,inhibitor,,5 µM,remaining activity,87%
O=C(O)[C@@H]1[C@@H](Cn2nnc3ccccc3c2=O)CC[C@H]1C(=O)c1ccc(OCCC2CCOCC2)cc1,RAF1,cell-free assay,,competition with immobilised ligand,1 µM,remaining binding,100%
CNC(=O)c1cc2c(Oc3ccc(NC(=O)C4(C(=O)Nc5ccc(F)cc5)CC4)cc3)ccnc2cc1OC,RAF1,enzyme activity,inhibitor,radiometric,1 µM,inhibition,83%
O=C(O)c1cc(-c2ccc(C3CCNCC3)cc2)c2ccc(-c3ccc(C(F)(F)F)cc3)cc2c1,RAF1,cell-free assay,,competition with immobilised ligand,1 µM,remaining binding,70%
N#CCCc1ccc2c(c1)-c1[nH]c3ccc([N+](=O)[O-])cc3c1CC(=O)N2,RAF1,cell-free assay,,,0.5 µM,remaining signal,104%
